Laboratory results from ChEMBL document CHEMBL4414552, “Homotrimerization Approach in the Design of Thrombospondin-1 Mimetic Peptides with Improved Potency in Triggering Regulated Cell Death of Cancer Cells” (J Med Chem, 2019).
Active and inactive are the calls of the source. The calls are words filed in the database; no cut-off is given here.

Columns and labels:
MEC1 [1] = experiment: Cytotoxicity against human MEC1 cells assessed as induction of cell death at 200 uM after 6 hrs by annexin V/propidium iodide staining based flow cytometric analysis relative to control; type: functional
[2] = target: T1, Leukocyte surface antigen CD47 (Homo sapiens, UniProt Q08722); experiment: Binding affinity to CD47 in biotinylated human MEC1 cell membranes by biolayer interferometry
T1 sequence (Q08722 whole entry): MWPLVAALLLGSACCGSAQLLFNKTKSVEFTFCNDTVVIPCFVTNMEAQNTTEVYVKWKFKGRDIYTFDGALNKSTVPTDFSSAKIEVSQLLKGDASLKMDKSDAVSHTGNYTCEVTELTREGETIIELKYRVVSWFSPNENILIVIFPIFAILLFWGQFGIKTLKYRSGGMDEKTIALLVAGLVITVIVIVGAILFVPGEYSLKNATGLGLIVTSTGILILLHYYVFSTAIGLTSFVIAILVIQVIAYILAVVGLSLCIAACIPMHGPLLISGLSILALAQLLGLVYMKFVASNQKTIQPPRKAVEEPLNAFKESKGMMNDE
Summary of the method: (§1)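 Biotinylated membrane preparations from MEC-1 cells were loaded onto SuperStreptavidin biosensors. Binding was measured by bilayer interferometry (Octet RED96) in PBS with 0.2% BSA and 1% DMSO at 30 °C. Affinities are given as apparent Kd estimates.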

[3] = target: T1, Leukocyte surface antigen CD47; experiment: Binding affinity to CD47 in biotinylated human MEC1 cell membranes at 300 uM by biolayer interferometry; summary of the method: as §1
MEC1 [4] = experiment: Cytotoxicity against human MEC1 cells assessed as induction of cell death at 300 uM after 6 hrs by annexin V/propidium iodide staining based flow cytometric analysis relative to control; type: functional

| Compound | Activity (MEC1 [1]) | Kd [2] | Activity [2] | Activity [3] | Activity (MEC1 [4]) |
| --- | --- | --- | --- | --- | --- |
| CSCC[C@@H](C(=O)N[C@@H](Cc1c[nH]c2ccccc12)C(=O)N[C@@H](CCCCN)C(=O)N[C@H](CCCCN)C(=O)O)N(C)C(=O)[C@@H](NC(=O)[C@@H](NC(=O)[C@H](Cc1ccc(O)cc1)NC(=O)[C@H](Cc1ccccc1)NC(=O)[C@H](CCCNC(=N)N)NC(=O)[C@H](N)CCCCN)C(C)C)C(C)C | 11% | – | – | – | – |
| CC(C)[C@H](NC(=O)[C@H](Cc1ccc(O)cc1)NC(=O)[C@H](Cc1ccccc1)NC(=O)[C@H](CCCNC(=N)N)N(C)C(=O)[C@H](N)CCCCN)C(=O)N[C@H](C(=O)N[C@@H](Cc1ccc(O)cc1)C(=O)N[C@@H](Cc1c[nH]c2ccccc12)C(=O)N[C@@H](CCCCN)C(=O)N[C@H](CCCCN)C(=O)O)C(C)C | 19% | 13 µM | – | – | – |
| CSCC[C@H](NC(=O)[C@@H](NC(=O)[C@@H](NC(=O)[C@H](Cc1ccc(O)cc1)NC(=O)[C@H](Cc1ccccc1)NC(=O)[C@H](CCCNC(=N)N)N(C)C(=O)[C@H](N)CCCCN)C(C)C)C(C)C)C(=O)N[C@@H](Cc1c[nH]c2ccccc12)C(=O)N[C@@H](CCCCN)C(=O)N[C@H](CCCCN)C(=O)O | 54% | 21 µM | – | – | – |
| CCCC[C@H](NC(=O)[C@@H](NC(=O)[C@@H](NC(=O)[C@H](Cc1ccc(O)cc1)NC(=O)[C@H](Cc1ccccc1)NC(=O)[C@H](CCCNC(=N)N)N(C)C(C)=O)C(C)C)C(C)C)C(=O)N[C@@H](Cc1c[nH]c2ccccc12)C(=O)N[C@@H](CCCCN)C(N)=O | 51% | 20 µM | – | – | – |
| H-KWVKYRVMFK-OH | inactive | – | inactive | inactive | inactive |
| CSCC[C@H](NC(=O)[C@@H](NC(=O)[C@H](C(C)C)N(C)C(=O)[C@H](Cc1ccc(O)cc1)NC(=O)[C@H](Cc1ccccc1)NC(=O)[C@H](CCCNC(=N)N)NC(=O)[C@H](N)CCCCN)C(C)C)C(=O)N[C@@H](Cc1c[nH]c2ccccc12)C(=O)N[C@@H](CCCCN)C(=O)N[C@H](CCCCN)C(=O)O | 11% | 36 µM | – | – | – |
